The test system of series [1] is Streptococcus gordonii. The series can be described thus: Antibacterial activity against Streptococcus gordonii DL1 preincubated for 24 hrs under anaerobic condition followed by incubation in columbia petri plates for 24 hrs by broth microdilution method. The series is classed as functional. In short, it runs like this: (§1)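 CLSI broth microdilution in BHI. Compounds serially diluted 1:2 from 300 µg/mL; doxycycline control from 32.8 µg/mL; solvent mix also diluted. Wells inoculated with 3x10^7 CFU/mL, incubated 24 h anaerobically. MIC is the lowest clear well. Clear wells are plated on Columbia agar for 24 h; MBC is the lowest concentration killing ≥99% of inoculum.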
For orientation: Dilution methods test growth across graded concentrations, often in twofold steps.

Series [2] deals with Streptococcus gordonii. The series is described as follows: Antibacterial activity against Streptococcus gordonii DL1 incubated for 24 hrs under anaerobic condition by agar dilution method. The series is classed as functional. The conditions noted are these: DL1, 24 h. In short, it runs like this:
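Columbia agar with horse blood containing compound at 300, 250, 200, 150, 100, 90, 80 or 70 µg/mL. Doxycycline positive control at 1:2 dilutions from 1.31 µg/mL; DMSO + methanol and water as negative controls. 2 µl spots of 10^5 CFU/mL inoculum, anaerobic incubation 24 h. MIC taken as lowest concentration preventing growth. Done three times.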
A general note: In agar dilution the substance is mixed into plates at graded concentrations.

Series [3] relates to Streptococcus gordonii. The series can be described thus: Bactericidal activity against Streptococcus gordonii DL1 preincubated for 24 hrs under anaerobic condition followed by incubation in columbia petri plates for 24 hrs by broth microdilution method. The series is classed as functional. In short, it runs like this: as §1
Series [4] is described as follows: Cytotoxicity against human Ca9-22 cells assessed as cell viability at MIC after 24 hrs by MTT assay relative to control. The class given is toxicity, cell-based. The conditions noted are these: read-out: Activity. (In general: Tetrazolium assays rely on reduction of a dye to a coloured formazan, in cell work by metabolically active cells.)
In series [5] the test system is Streptococcus gordonii. The series is described as follows: Potency index, ratio of doxycycline MBC=>99 to compound MBC=>99 for Streptococcus gordonii DL1. The series is classed as functional.
Series [6] can be described thus: Cytotoxicity against human THP1 cells assessed as cell death at MIC after 24 hrs by LDH assay. The conditions noted are these: thp-1, 24 h. The class given is toxicity, cell-based. In outline:
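THP-1 cells were grown in RPMI 1640 with 1 mM pyruvate, 10% FBS and 2 mM L-glutamine at 37 °C, 5% CO2. They were seeded at 70 000 cells/well and differentiated with PMA 10 ng/mL for 72 h. Medium was replaced with compound for 24 h, with medium-only and Triton 1% controls (Triton = 100%). LDH release was measured in supernatant with CytoTox reagent for 30 min in the dark at room temperature, then stopped, and OD was read at 490 nm. Three experiments, each in triplicate.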

Series [7] can be described thus: Cytotoxicity against human Ca9-22 cells assessed as cell death at MIC after 24 hrs by LDH assay. The class given is toxicity, cell-based. The conditions noted are these: ca9-22, 24 h. In short, it runs like this:
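Ca9-22 gingival epithelial cells were grown in DMEM with 10% heat-inactivated FBS and 2 mM L-glutamine at 37 °C, 5% CO2, then trypsinized and seeded at 70 000 cells/well for 24 h. Compound was applied for 24 h, with medium-only and Triton 1% controls (Triton = 100% cytotoxicity). Supernatant was mixed with CytoTox reagent for 30 min in the dark at room temperature, then stopped, and OD was read at 490 nm. Three experiments, each in triplicate.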

Series [8] in a line: Cytotoxicity against human THP1 cells assessed as cell viability at MIC after 24 hrs by MTT assay relative to control. The series is classed as toxicity, cell-based, THP-1. To be noted: read-out: Activity. In short, it runs like this: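 THP-1 grown in RPMI with pyruvate, Hepes and 10% FBS. Seeded at 70 000 cells/well and differentiated with PMA 10 ng/mL for 72 h. Medium removed, then compound at its MIC added for 24 h; Triton 1% positive control. MTT from 5 mg/mL stock for 4 h at 37 °C; acid-isopropanol solubilization; OD 595/655 nm as % of untreated. Three experiments in triplicate.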

In brackets after ≈: the same amount, converted by molar mass.

A word on the MIC: it is the lowest concentration that inhibits growth of the organism. Lower therefore signals greater potency. A word on the mortality: it is the percentage killed.

For `CCCCCCCCCCCCC[C@H]1OC(=O)C(C)=C1C(=O)O`, the minimal inhibitory concentration (MIC) came to 4.69 µg/mL (≈ 14.5 µM) against Streptococcus gordonii [1] and 90 µg/mL (≈ 277 µM) against Streptococcus gordonii [2]. Moreover, the “MBC=>99” value against Streptococcus gordonii [3] turned out to be 18.75 µg/mL (≈ 57.8 µM).
`C=C[C@H]1CC(=O)O[C@@H]1CCCCCCCCC`: the MIC in the series on Streptococcus gordonii [1] is 75 µg/mL (≈ 315 µM); against Streptococcus gordonii [2] it was above 300 µg/mL. The “MBC=>99” value against Streptococcus gordonii [3] is 150 µg/mL (≈ 629 µM).
With `CCCCCCCCCCCCCCC[C@@H]1OC(=O)C(C)=C1C(=O)O`, the viability at 24 h turned out to be 100% in series [4] and 107% in series [8]. Besides, the minimal inhibitory concentration (MIC) with Streptococcus gordonii [1] came to 9.38 µg/mL (≈ 26.6 µM); against Streptococcus gordonii [2], 200 µg/mL (≈ 567 µM). Further, the Ratio with Streptococcus gordonii [5] stood at 2. Further, the mortality in series [6] is recorded as 20%; in series [7] it was 9.6%. In the series on Streptococcus gordonii [3], the “MBC=>99” value is 18.75 µg/mL (≈ 53.2 µM).
As to `CCCCCCCCC[C@@H]1C=CC(=O)O1`, the MIC against Streptococcus gordonii [1] came out at 150 µg/mL (≈ 713 µM); against Streptococcus gordonii [2], 300 µg/mL (≈ 1430 µM). Further, the “MBC=>99” value with Streptococcus gordonii [3] stood at 300 µg/mL (≈ 1430 µM).
Regarding `CCCCCCCCCCCCC[C@@H]1OC(=O)C(C)=C1C(=O)O`, the MIC worked out at 4.69 µg/mL (≈ 14.5 µM) against Streptococcus gordonii [1] and 90 µg/mL (≈ 277 µM) against Streptococcus gordonii [2]. Further, the “MBC=>99” value against Streptococcus gordonii [3] worked out at 18.75 µg/mL (≈ 57.8 µM).
For `CCCCCCCCC[C@@H]1OC(=O)C(C)=C1C(=O)O` the same measures were 150 µg/mL (≈ 559 µM), 150 µg/mL (≈ 559 µM) and above 300 µg/mL.
Turning to `CCCCCCCCC[C@H]1OC(=O)C[C@H]1O`, the figures for the MIC in the series on Streptococcus gordonii [1] and in the series on Streptococcus gordonii [2] were 150 µg/mL (≈ 657 µM) and 300 µg/mL (≈ 1310 µM), respectively. Also, in the series with Streptococcus gordonii [3], the “MBC=>99” value turned out to be 300 µg/mL (≈ 1310 µM).
As to `C=C[C@H]1CC(=O)O[C@@H]1CCCCCCCCCCCCC`, the minimum inhibitory concentration (MIC) against Streptococcus gordonii [1] was 75 µg/mL (≈ 255 µM); against Streptococcus gordonii [2], above 300 µg/mL. Also, in the series on Streptococcus gordonii [3], the “MBC=>99” value is 75 µg/mL (≈ 255 µM).
For the compound `CCCCCCCCCCCCC[C@@H]1C=CC(=O)O1`, the results for the MIC against Streptococcus gordonii [1] and in the series on Streptococcus gordonii [2] were 75 µg/mL (≈ 282 µM) and above 300 µg/mL, respectively. In addition, the “MBC=>99” value in the series with Streptococcus gordonii [3] amounted to 75 µg/mL (≈ 282 µM).
On to `CCCCCCCCCCCCCCCC[C@@H]1OC(=O)C(C)=C1C(=O)O`, for which the viability at 24 h in series [4] is 96%; in series [8] it was 106%. Besides, the MIC in the series on Streptococcus gordonii [1] is 9.38 µg/mL (≈ 25.6 µM); against Streptococcus gordonii [2] it was above 300 µg/mL. The Ratio with Streptococcus gordonii [5] is on record as 3. Moreover, the mortality in series [6] is reported as 10%; in series [7] it was 12%. Besides, the “MBC=>99” value with Streptococcus gordonii [3] stood at 9.38 µg/mL (≈ 25.6 µM).
For the compound `CCCCCCCCC[C@H]1OC(=O)C(C)=C1C(=O)O`, the minimum inhibitory concentration (MIC) against Streptococcus gordonii [1] and against Streptococcus gordonii [2] was 150 µg/mL (≈ 559 µM) throughout. In addition, the “MBC=>99” value with Streptococcus gordonii [3] was above 300 µg/mL.
As for `CCCCCCC[C@@H]1OC(=O)C(C)=C1C(=O)O`, the MIC in the series with Streptococcus gordonii [1] and against Streptococcus gordonii [2] was above 300 µg/mL in each case. In addition, the “MBC=>99” value with Streptococcus gordonii [3] is above 300 µg/mL.
Take `CCCCCCCCCCCCC[C@H]1OC(=O)C[C@H]1O`: the MIC in the series on Streptococcus gordonii [1] is 75 µg/mL (≈ 264 µM); in the series on Streptococcus gordonii [2], above 300 µg/mL. Also, the “MBC=>99” value against Streptococcus gordonii [3] was found to be 150 µg/mL (≈ 527 µM).
For `C[C@H]1c2cccc(O)c2C(=O)C2=C(O)[C@]3(O)C(=O)C(C(N)=O)=C(O)[C@@H](N(C)C)[C@@H]3[C@@H](O)[C@@H]21.O` [DOXYCYCLINE], the MIC was 0.51 µg/mL against Streptococcus gordonii [1] and 0.41 µg/mL with Streptococcus gordonii [2]. The “MBC=>99” value against Streptococcus gordonii [3] is 32.8 µg/mL.

Values taken from ChEMBL document CHEMBL3856273, “Design, synthesis and biological evaluation of potential antibacterial butyrolactones” (Bioorg Med Chem, 2016).
